Data from ChEMBL document CHEMBL4130355, “Development of a series of novel 4-anlinoquinazoline derivatives possessing quinazoline skeleton: Design, synthesis, EGFR kinase inhibitory efficacy, and evaluation of anticancer activities in vitro” (Eur J Med Chem, 2017).
pIC50: −log10 of the molar value.

Experiments:
HepG2 [1] = experiment: Cell cycle arrest in human HepG2 assessed as accumulation at S phase at 10 uM after 48 hrs by propidium iodide-staining based flow cytometry (reference value: 21.46%); type: functional
Outline: (§1)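 HepG2 cells at 5.0 × 10^5/well were grown 24 h, then treated at 0, 2.5, 5.0 or 10.0 µM for 48 h alongside medium-only wells. Cells fixed in 70% ice-cold ethanol for ≥24 h, treated with RNase A at 37 °C for 30 min, then stained with propidium iodide for 30 min at 4 °C in the dark. DNA content read by flow cytometry. Average of at least three experiments.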

[2] = biological target: T1, Epidermal growth factor receptor (Homo sapiens, UniProt P00533); settings: HEK293, at 0.0001 µM
A549 [3] = experiment: Antiproliferative activity against human A549 cells at 1 uM after 48 hrs by MTT assay relative to control; type: functional
Outline: (§2)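 MTT assay in triplicate wells. Cells (2 × 10^3/well) were attached 24 h, then treated at 0.1, 1, 10, 50 or 100 µM for 24, 48 or 72 h. MTT added for 4 h, SDS solubilisation, absorbance at 570/650 nm. Inhibition = 1 − (OD treated − blank)/(OD control − blank). Reported as mean ± SD of three independent experiments.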

HepG2 [4] = experiment: Cell cycle arrest in human HepG2 assessed as accumulation at G2/M phase at 2.5 uM after 48 hrs by propidium iodide-staining based flow cytometry (reference value: 9.13%); type: functional; outline: as §1
A549 [5] = experiment: Antiproliferative activity against human A549 cells after 72 hrs by MTT assay; type: functional, cell-based; settings: A549, 72 h
HepG2 [6] = experiment: Induction of apoptosis in human HepG2 cells assessed as intracellular free Ca2+ levels at 2.5 uM after 48 hrs by FL1 channel/FACS analysis (reference value: 14.2%); type: functional
Outline: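 HepG2 seeded at 5.0 × 10^5 cells/mL, 24 h at 37 °C in 5% CO2, then treated 48 h (2.5–20 µM). Harvested cells were washed in ice-cold PBS and loaded with 4 µM Fluo-3/AM for 30 min. After trypsinizing, they were washed twice and resuspended in HEPES, and fluorescence was measured in the FL-1 channel by flow cytometry. Values are averages of at least three independent experiments.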

SH-SY5Y = experiment: Antiproliferative activity against human SH-SY5Y cells after 72 hrs by MTT assay; type: functional, cell-based
HepG2 [7] = experiment: Cytotoxicity against human HepG2 cells at 40 uM after 48 hrs by LDH release assay (reference value: 100%); type: functional
Outline: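 HepG2 seeded at 1.0 × 10^5 cells/well, grown 24 h at 37 °C in 5% CO2, then dosed for 48 h. LDH in supernatant read on plate reader per kit. Maximal release (100% cytotoxicity) came from lysis with 2% (V/V) lysate for 1 h at 37 °C; medium-only cells served as natural release. Triplicate, three independent runs.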

HepG2 [8] = experiment: Antiproliferative activity against human HepG2 cells after 24 hrs by MTT assay; type: functional, cell-based; settings: HepG2, 24 h
Outline: (§3)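 MTT read-out. Cells seeded at 2 × 10^3/well, attached 24 h at 37 °C in 5% CO2, then exposed to 0.1–100 µM for 24, 48 or 72 h. MTT for 4 h, formazan dissolved in 10% SDS/NH4Cl for 10 h, absorbance at 570 nm corrected at 650 nm. % inhibition computed against untreated and blank wells. IC50 is the mean of at least three independent experiments.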

HepG2 [9] = experiment: Cell cycle arrest in human HepG2 assessed as accumulation at G2/M phase at 5 uM after 48 hrs by propidium iodide-staining based flow cytometry (reference value: 9.13%); type: functional; outline: as §1
HepG2 [10] = experiment: Cytotoxicity against human HepG2 cells at 2.5 uM after 48 hrs by LDH release assay (reference value: 100%); type: functional
Outline: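 LDH release. HepG2 cells at 1.0 × 10^5/well were incubated 24 h at 37 °C, then treated at 2.5–40 µM for 48 h. Cells lysed with 2% lysate for 1 h gave the full-release (100%) reference; medium-only cells were the low control. LDH in the supernatant was measured per kit. Triplicates, three independent repeats.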

A549 [11] = experiment: Antiproliferative activity against human A549 cells at 0.1 uM after 72 hrs by MTT assay relative to control; type: functional; outline: as §2
HepG2 [12] = experiment: Cell cycle arrest in human HepG2 assessed as accumulation at G0/G1 phase at 10 uM after 48 hrs by propidium iodide-staining based flow cytometry (reference value: 69.40%); type: functional; outline: as §1
[13] = biological target: T1, Epidermal growth factor receptor; settings: HEK293, at 0.001 µM
A549 [14] = experiment: Antiproliferative activity against human A549 cells at 100 uM after 72 hrs by MTT assay relative to control; type: functional; outline: as §2
HepG2 [15] = experiment: Induction of apoptosis in human HepG2 cells assessed as caspase-3 activity at 5 uM after 48 hrs by colorimetric assay relative to control; type: functional
Outline: (§4)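 After 48 h treatment, HepG2 were rinsed in ice-cold PBS and lysed 1–1.5 h on ice in buffer with 1% DTT. Lysate was spun at 10,000×g for 1 min at 4 °C; supernatant protein was measured by Bradford. Supernatant was mixed with 2× reaction buffer (1% DTT) plus caspase-3 chromogenic peptide substrate, held 4 h at 37 °C, and read at 405 nm.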

A549 [16] = experiment: Antiproliferative activity against human A549 cells after 24 hrs by MTT assay; type: functional, cell-based; settings: A549, 24 h; outline: as §3
HepG2 [17] = experiment: Antiproliferative activity against human HepG2 cells at 1 uM after 48 hrs by MTT assay realtive to control; type: functional; outline: as §2
HepG2 [18] = experiment: Induction of mitochondrial membrane potential loss in human HepG2 cells assessed as mitochondrial membrane potential levels at 2.5 uM after 48 hrs by rhodamine-123 dye based FACS analysis (reference value: 90.4%); type: functional
HepG2 [19] = experiment: Induction of apoptosis in human HepG2 cells assessed as caspase-3 activity at 10 uM after 48 hrs by colorimetric assay relative to control; type: functional; outline: as §4
A549 [20] = experiment: Antiproliferative activity against human A549 cells at 0.1 uM after 48 hrs by MTT assay relative to control; type: functional; outline: as §2
HepG2 [21] = experiment: Cell cycle arrest in human HepG2 assessed as decrease in cell levels at G0/G1 phase after 48 hrs by propidium iodide-staining based flow cytometry; type: functional; outline: as §1
HepG2 [22] = experiment: Antiproliferative activity against human HepG2 cells at 10 uM after 48 hrs by MTT assay realtive to control; type: functional; outline: as §2
A549 [23] = experiment: Antiproliferative activity against human A549 cells at 100 uM after 48 hrs by MTT assay relative to control; type: functional; outline: as §2
HepG2 [24] = experiment: Induction of apoptosis in human HepG2 cells assessed as late apoptotic cells at 2.5 uM after 48 hrs by Annexin V-FITC/propidium iodide double staining-based flow cytometry (reference value: 4.3%); type: functional
HepG2 [25] = experiment: Induction of apoptosis in human HepG2 cells assessed as early apoptotic cells at 2.5 uM after 48 hrs by Annexin V-FITC/propidium iodide double staining-based flow cytometry (reference value: 8.7%); type: functional
A549 [26] = experiment: Antiproliferative activity against human A549 cells after 48 hrs by MTT assay; type: functional, cell-based; settings: A549, 48 h; outline: as §3
A549 [27] = experiment: Antiproliferative activity against human A549 cells at 1 uM after 24 hrs by MTT assay relative to control; type: functional; outline: as §2

T1 sequence (P00533 whole entry): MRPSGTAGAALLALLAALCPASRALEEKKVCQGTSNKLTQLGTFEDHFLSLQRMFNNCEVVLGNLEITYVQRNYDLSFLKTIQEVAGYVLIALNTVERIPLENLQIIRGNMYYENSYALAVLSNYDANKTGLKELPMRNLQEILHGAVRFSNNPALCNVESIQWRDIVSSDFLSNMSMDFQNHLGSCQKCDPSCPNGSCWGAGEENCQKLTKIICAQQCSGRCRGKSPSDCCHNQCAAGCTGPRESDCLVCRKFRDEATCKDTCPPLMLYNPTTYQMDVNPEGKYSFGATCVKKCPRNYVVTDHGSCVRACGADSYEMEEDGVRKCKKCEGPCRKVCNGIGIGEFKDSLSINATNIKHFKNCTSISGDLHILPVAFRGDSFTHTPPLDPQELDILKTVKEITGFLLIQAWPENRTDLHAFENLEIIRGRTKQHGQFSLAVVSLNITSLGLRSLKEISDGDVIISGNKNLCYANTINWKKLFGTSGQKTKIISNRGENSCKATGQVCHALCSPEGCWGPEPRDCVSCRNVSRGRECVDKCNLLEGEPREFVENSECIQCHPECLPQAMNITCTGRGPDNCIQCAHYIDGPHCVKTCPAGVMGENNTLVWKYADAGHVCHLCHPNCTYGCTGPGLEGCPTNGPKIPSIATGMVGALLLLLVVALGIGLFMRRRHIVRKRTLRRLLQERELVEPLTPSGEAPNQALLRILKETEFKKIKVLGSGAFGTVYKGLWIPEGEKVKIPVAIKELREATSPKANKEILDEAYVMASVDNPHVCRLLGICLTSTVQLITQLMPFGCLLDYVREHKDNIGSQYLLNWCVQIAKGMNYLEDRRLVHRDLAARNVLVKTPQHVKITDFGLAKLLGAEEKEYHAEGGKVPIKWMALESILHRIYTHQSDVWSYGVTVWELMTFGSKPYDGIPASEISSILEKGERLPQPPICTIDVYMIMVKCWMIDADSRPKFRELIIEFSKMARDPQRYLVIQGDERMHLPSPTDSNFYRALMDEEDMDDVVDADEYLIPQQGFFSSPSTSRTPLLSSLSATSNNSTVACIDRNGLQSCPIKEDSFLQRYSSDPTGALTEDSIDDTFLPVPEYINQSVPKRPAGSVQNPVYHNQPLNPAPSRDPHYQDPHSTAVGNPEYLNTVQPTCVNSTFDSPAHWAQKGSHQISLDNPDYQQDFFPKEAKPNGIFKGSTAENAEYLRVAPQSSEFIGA

`COc1cc2c(Nc3ccc(C#N)cc3)ncnc2cc1OCCCN1CCC(c2ccccc2)CC1` showed an Activity (HepG2 [1]) of 29.72%, an inhibition [2] of 39.1% and an Activity (A549 [3]) of 2.9%. For the same compound, the Activity (HepG2 [4]) was 10.49%, the pIC50 (A549 [5]) was 5.02 and the Activity (HepG2 [6]) was 41.7%. The pIC50 (SH-SY5Y) was 5.11, the Activity (HepG2 [7]) was 41.17% and the pIC50 (HepG2 [8]) was 4.89. It also gave an Activity (HepG2 [9]) of 9.37%, an Activity (HepG2 [10]) of 39.65% and an Activity (A549 [11]) of 5%. The Activity (HepG2 [12]) was 60.72%, the inhibition [13] was 46.2% and the Activity (A549 [14]) was 95.5%. The Activity (HepG2 [15]) was 145%, the pIC50 (A549 [16]) was 4.82 and the Activity (HepG2 [17]) was 8.6%. For the same compound, the Activity (HepG2 [18]) was 88.3%, the Activity (HepG2 [19]) was 198% and the Activity (A549 [20]) was 1.3%. The Activity (HepG2 [21]) was “Dose-dependent effect”, the Activity (HepG2 [22]) was 55.6% and the Activity (A549 [23]) was 91.4%. It also gave an Activity (HepG2 [24]) of 3.8%, an Activity (HepG2 [25]) of 48.6% and a pIC50 (A549 [26]) of 4.69. The Activity (A549 [27]) was 1.9%.
